Molecules are shown by their SMILES. Values after ≈ are worked out from the molar mass of the structure shown. A value given as a limit tells only on which side of the number the result lay.

In assay [1] the target is T1, Orotidine phosphate decarboxylase (Plasmodium falciparum, UniProt Q8T6J6).
T1 sequence (Q8T6J6 whole entry): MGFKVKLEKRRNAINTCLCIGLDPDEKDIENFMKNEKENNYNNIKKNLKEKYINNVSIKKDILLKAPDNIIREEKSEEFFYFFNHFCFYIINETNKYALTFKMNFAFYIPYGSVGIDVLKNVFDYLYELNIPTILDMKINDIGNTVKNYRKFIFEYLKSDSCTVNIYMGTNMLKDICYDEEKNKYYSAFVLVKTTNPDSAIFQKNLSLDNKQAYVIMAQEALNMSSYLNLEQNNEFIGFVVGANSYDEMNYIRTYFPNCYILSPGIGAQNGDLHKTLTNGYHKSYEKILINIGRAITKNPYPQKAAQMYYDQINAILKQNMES
Description: Inhibition of Plasmodium falciparum ODCase by isothermal titration calorimetry. In outline:
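Recombinant P. falciparum enzyme, preincubated overnight at room temperature in 50 mM Tris, 40 mM NaCl, 20 mM DTT. ITC at 37 °C in 50 mM Tris, 20 mM DTT, pH 7.5, with 60 nM enzyme and 12 μM substrate. Substrate injection into enzyme–inhibitor mix started the reaction. Triplicate runs; competitive Ki derived from rate versus [S] and double-reciprocal plots.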
(In general: ITC needs no label: the signal is the heat of the interaction.)

Assay [2] concerns the target T2, Uridine 5'-monophosphate synthase (Homo sapiens, UniProt P11172).
T2 sequence (P11172 whole entry): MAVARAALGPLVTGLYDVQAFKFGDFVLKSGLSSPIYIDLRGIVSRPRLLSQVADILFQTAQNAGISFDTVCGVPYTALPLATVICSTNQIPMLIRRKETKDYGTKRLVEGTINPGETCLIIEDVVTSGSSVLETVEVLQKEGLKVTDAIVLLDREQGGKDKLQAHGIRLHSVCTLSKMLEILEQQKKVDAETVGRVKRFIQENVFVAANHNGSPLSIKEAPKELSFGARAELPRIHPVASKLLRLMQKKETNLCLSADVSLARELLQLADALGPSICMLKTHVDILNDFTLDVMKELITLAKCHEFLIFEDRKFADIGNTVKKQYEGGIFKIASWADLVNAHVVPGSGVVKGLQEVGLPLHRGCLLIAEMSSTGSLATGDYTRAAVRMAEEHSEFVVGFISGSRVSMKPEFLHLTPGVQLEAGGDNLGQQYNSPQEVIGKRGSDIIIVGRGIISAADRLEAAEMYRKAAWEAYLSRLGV
Description: Inhibition of human ODCase by isothermal titration calorimetry. The method, boiled down: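 Recombinant human enzyme, preincubated overnight at room temperature in 50 mM Tris, 40 mM NaCl, 20 mM DTT. Substrate injection into enzyme–inhibitor mix started the reaction. Triplicates; competitive Ki from rate versus [S] and double-reciprocal analysis.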

For assay [3], the target named is Orotidine 5'-phosphate decarboxylase (Methanobacterium thermoautotrophicum, UniProt O26232). Briefly: Inhibition of Methanobacterium thermoautotrophicum ODCase by isothermal titration calorimetry. More on the design: species or system Methanothermobacter thermautotrophicus. The method, boiled down:
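Recombinant M. thermoautotrophicum enzyme, preincubated overnight at room temperature in 50 mM Tris, 40 mM NaCl, 20 mM DTT. Activity read by ITC at 55 °C in 50 mM Tris, 20 mM DTT, pH 7.5, with 20 nM enzyme and 40 μM substrate; inhibitor 0–100 μM. Substrate injection into enzyme–inhibitor mix started the reaction. Triplicates; competitive Ki from rate versus [S] and double-reciprocal plots.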

The next assay relates to Plasmodium falciparum. Description: Antimalarial activity against Plasmodium falciparum incubated for 48 hrs by fluorescence-based SYBR-green assay. Type of assay: functional, organism-based. The method, boiled down: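 P. falciparum ItG line grown in human O erythrocytes in RPMI 1640 with 10% human serum and 50 μM hypoxanthine. Compound stock was 10 mg/mL in RPMI, filter-sterilized, then serially diluted up to 500 μg/mL with constant parasite numbers. Plates were held 48 h under 3% CO2/2% O2/95% N2 and read by SYBR Green/Triton X-100 fluorescence. Quadruplicates; IC50 by nonlinear regression of dose–response.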

Orotidine 5'-phosphate decarboxylase, sequence (O26232 whole entry): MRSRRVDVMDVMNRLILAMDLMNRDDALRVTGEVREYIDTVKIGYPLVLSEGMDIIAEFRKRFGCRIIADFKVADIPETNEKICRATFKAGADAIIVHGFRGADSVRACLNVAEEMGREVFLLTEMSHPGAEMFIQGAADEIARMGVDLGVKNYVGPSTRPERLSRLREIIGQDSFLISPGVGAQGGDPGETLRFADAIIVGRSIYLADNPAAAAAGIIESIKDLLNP

One may read the Ki as a measure of affinity in units of concentration, obtained from inhibition or displacement. A lower Ki goes with tighter binding. With `O=c1ccn([C@@H]2O[C@H](COP(=O)(O)O)[C@@H](O)[C@H]2O)c(=O)[nH]1`, the Ki amounted to 210 µM in assay [1], 220 µM in assay [2] and 330 µM in assay [3].

Regarding `Nc1ccn([C@@H]2O[C@H](COP(=O)(O)O)[C@@H](O)[C@H]2O)c(=O)[n+]1[O-]`, the Ki in assay [1] stood at 22.1 µM; in assay [3], 11.1 µM. Turning to `O=c1nc(NO)ccn1[C@@H]1O[C@H](COP(=O)(O)O)[C@@H](O)[C@H]1O`, the Ki in assay [1] was over 1000 µM. In general, IC50 refers to the concentration at which inhibition is half-maximal. For `Nc1ccn([C@@H]2O[C@H](CO)[C@@H](O)[C@H]2O)c(=O)[n+]1[O-]`, half-maximal inhibition in the assay on Plasmodium falciparum (IC50) required 411 µg/mL (≈ 1590 µM). On to `Nc1ccn([C@@H]2O[C@H](COP(=O)(O)O)[C@@H](O)[C@H]2O)c(=O)n1`, for which the Ki in assay [1] is over 10000 µM; in assay [2] it was 1400 µM; in assay [3] it was 1200 µM. In the case of `O=c1nc(NO)ccn1[C@@H]1O[C@H](CO)[C@@H](O)[C@H]1O` [N-HYDROXYCYTIDINE], in the assay on Plasmodium falciparum, the IC50 turned out to be 610 µg/mL (≈ 2350 µM).

These data come from ChEMBL document CHEMBL2177049, “Novel cytidine-based orotidine-5'-monophosphate decarboxylase inhibitors with an unusual twist” (J Med Chem, 2012).
